Measured values from different studies.
Protocols differ between the studies behind these lines.
Target: Dual specificity protein kinase CLK3 (CLK3, Homo sapiens, UniProt P49761)

Cc1ccc(C(=O)Nc2ccc(CN3CCN(C)CC3)c(C(F)(F)F)c2)cc1C#Cc1cnc2cccnn12  remaining activity (enzyme activity; inhibitor; 23.5 nM): 77%
Cc1ccc(Nc2nccc(N(C)c3ccc4c(C)n(C)nc4c3)n2)cc1S(N)(=O)=O  inhibition (enzyme activity; inhibitor; 0.3 µM): 2%
Nc1ncnc2occ(-c3ccc(NC(=O)Nc4cc(C(F)(F)F)ccc4F)cc3)c12  remaining signal (cell-free assay; inhibitor; 20 µM): 54%
Cn1c2c(c3ccc(Cl)c(Cl)c31)C(C#N)C1(CCCCC1)NC2=O (racemic)  ΔTm (thermal stability; DSF; 10 µM): 0.4 °C
CCOc1cc(-c2nncn2C)ccc1Nc1ncc2cc(C)nc(NCC(C)(C)C)c2n1  inhibition (enzyme activity; inhibitor; FRET; 1 µM): < 15%
O=C(Nc1cnn(-c2csc(C(=O)NC3COC3)c2)c1)Nc1ccccc1Cl  remaining activity (enzyme activity; inhibitor; 5 µM): 120%
CN1CC(Oc2cnc(C#N)cc2-c2ccn3nc(NC(=O)C4CC4)cc3c2)C1  inhibition (enzyme activity; inhibitor; 1 µM): -5%
COc1ccc2c(O[C@@H]3C[C@H]4C(=O)N[C@]5(C(=O)O)CC5/C=C\CCCCC[C@H](NC(=O)OC5CCCC5)C(=O)N4C3)cc(-c3csc(NC(=O)C(C)C)n3)nc2c1C (stereo partly shown)  remaining binding (cell-free assay; competition with immobilised ligand; 1 µM): 100%
Cn1c2c(c3ccc(Cl)c(Cl)c31)C(C#N)C1(CCOCC1)NC2=O (stereo not shown)  ΔTm (thermal stability; DSF; 10 µM): 0.1 °C
CCCOc1ccc(OC)c(F)c1C(=O)c1ccc(C(=O)N[C@@H]2CNC[C@H]2NC(=O)c2ccc3[nH]ncc3c2)cc1  remaining activity (enzyme activity; inhibitor; 10 µM): 105%
CN1CCN(c2cnc3c(C4CCN(C(=O)c5ccc(OC(F)(F)F)cc5N)CC4)ncnc3c2)CC1  remaining binding (cell-free assay; competition with immobilised ligand; 1 µM): 100%
CNC(=O)c1cc(Oc2ccc(NC(=O)Nc3ccc(Cl)c(C(F)(F)F)c3)cc2)ccn1  inhibition (enzyme activity; inhibitor; 0.3 µM): -1%
CN(C)c1ncnc(-c2ccc3nc(Nc4cc(CN5CCN(C(=O)CC(F)(F)F)CC5)ccn4)[nH]c3c2)c1Cl  remaining binding (cell-free assay; competition with immobilised ligand; 1 µM): 100%
N#CCCc1ccc2c(c1)-c1[nH]c3ccc([N+](=O)[O-])cc3c1CC(=O)N2  remaining signal (cell-free assay; 0.5 µM): 108%
CCC(=N\O)/C(C)=C/c1ccc(F)cc1  remaining binding (cell-free assay; competition with immobilised ligand; 1 µM): 73%
Clc1ccc(Nc2nnc(Cc3ccncc3)c3ccccc23)cc1  remaining signal (cell-free assay; 0.5 µM): 105%
CC(C)(C)c1nc2c(s1)c1nc(N)ncc1c1ccc(NS(=O)(=O)c3c(F)cccc3F)c(F)c12  remaining activity (enzyme activity; inhibitor; radiometric; 1 µM): 82%
Cn1c2c(Cl)c(Cl)ccc2c2cc[nH]c(=O)c21  ΔTm (thermal stability; DSF; 10 µM): 1.5 °C
COc1cc2c(N3CCN(C(=O)Nc4ccc(OC(C)C)cc4)CC3)ncnc2cc1OCCCN1CCCCC1  remaining signal (cell-free assay; 0.5 µM): 93.4%
O=C(NC[C@@H]1[C@H]2CN(C(=O)OCc3cc(C(F)(F)F)cc(C(F)(F)F)c3)C[C@@H]12)c1ccc2[nH]nnc2c1  remaining binding (cell-free assay; competition with immobilised ligand; 1 µM): 78%
CCN(CC)CCNC(=O)c1c(C)[nH]c(/C=C2\C(=O)Nc3ccc(F)cc32)c1C  inhibition (enzyme activity; inhibitor; 10 µM): 23%
CCN(CC)c1ccc(C2=NNC(=O)CC2C)cc1[N+](=O)[O-] (stereo not shown)  remaining activity (enzyme activity; inhibitor; 10 µM): 85%
Nc1cnc(N2CCc3cc(S(=O)(=O)Nc4c(F)cc(Cl)cc4F)cc(N4CCCC4=O)c32)nc1  remaining binding (cell-free assay; competition with immobilised ligand; 1 µM): 74%
Cc1ccc(NC(=O)c2ccc(C)c(C(F)(F)F)c2)cc1C#Cc1nn(C2CCC(O)CC2)c2ncnc(N)c12 (stereo not shown)  remaining signal (cell-free assay; 10 µM): 83%
Oc1cccc(-c2nc(N3CCOCC3)c3oc4ncccc4c3n2)c1  remaining signal (cell-free assay; 0.5 µM): 93.1%
Cn1c2c(c3ccc(Cl)c(Cl)c31)C(C#N)C(C)(C)NC2=O (stereo not shown)  ΔTm (thermal stability; DSF; 10 µM): 1.9 °C
O=C(N[C@H]1CCCCC/C=C\C2C[C@@]2(C(=O)O)NC(=O)[C@@H]2C[C@@H](Oc3ccncc3)CN2C1=O)OC1CCCC1 (stereo partly shown)  remaining binding (binding; competition with immobilised ligand; 1 µM): 93%
O=C1Nc2ccc(Cl)cc2C1=Cc1cc(Cl)c(O)c(Cl)c1  remaining signal (cell-free assay; 0.5 µM): 90.9%
Cc1cnc(NC2CCOCC2)nc1-n1cnc(C(=O)NC(CN)c2cc(F)cc(Cl)c2)c1 (stereo not shown)  remaining activity (enzyme activity; inhibitor; radiometric; 1 µM): 99%
CCS(=O)(=O)c1cc2cc(C[C@](O)(CC(C)(C)c3ccc(F)cc3C(N)=O)C(F)(F)F)[nH]c2cn1  remaining binding (cell-free assay; competition with immobilised ligand; 1 µM): 100%
COc1cc2ncnc(Nc3ccc(Oc4ccccc4)c(C)c3C)c2cc1OC  inhibition (enzyme activity; inhibitor; 1 µM): -3%
